{"source": "paper PMC9366314", "about": "(Acta Pharmaceutica Sinica. B, 2022)", "key": {"[1]": {"tested_on": "92.1 cells", "assay": "Transwell invasion assay, 92.1", "type": "cell-based", "details": "3, 10, and 20 μmol/L"}, "[2]": {"tested_on": "92.1 cells", "assay": "Clonogenic", "type": "cell-based", "details": "1 and 3 μmol/L; 9 days", "how_it_was_run": "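92.1 cells were exposed to test compound for 9 days, and colonies were counted with a colony counter. Data are mean ± SEM, n = 3.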"}, "[3]": {"tested_on": "92.1 cells", "assay": "Cell cycle analysis by flow cytometry, 92.1", "type": "cell-based"}, "[4]": {"assay": "Pharmacokinetic studies in ICR mice", "type": "in vivo", "details": "male, mouse, plasma", "how_it_was_run": "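Male ICR mice received test compound at 5 mg/kg iv or 15 mg/kg po. Samples were centrifuged at 6800×g, 2–8 °C for 6 min, stored at −80 °C and quantified by LC–MS/MS.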"}, "[5]": {"tested_on": "phosphorylated ERK", "assay": "Western blot of phosphorylated ERK in MP41 xenograft tumor tissues", "type": "in vivo, mice", "details": "testing dose", "how_it_was_run": "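Cells or xenograft tumour tissue were lysed in RIPA buffer with protease and phosphatase inhibitors. Lysates were cleared at 15,000 rpm, 4 °C for 15 min, and protein was quantified by BCA. Proteins were separated on 8%–12% SDS-PAGE, transferred to PVDF and blocked with 5% BSA. After primary and secondary antibodies, bands were detected by enhanced chemiluminescence.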"}, "[6]": {"tested_on": "MP41 cells", "assay": "Apoptosis assay by flow cytometry", "type": "cell-based", "details": "48 h", "how_it_was_run": "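MP41 cells were seeded at 3 × 10^5 cells/well, left overnight, then exposed to test compound for 48 h. Washed cells were stained with Annexin V-FITC for 15 min, then with PI for 5 min. Samples were analysed by flow cytometry. Data are mean ± SEM, n = 3.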"}, "[7]": {"tested_on": "Gαq/11", "assay": "AngII-induced intracellular Ca2+ release in HEK293-AT1R cells", "type": "cell-based", "details": "100 μmol/L", "how_it_was_run": "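HEK293 cells overexpressing AT1R were loaded with Fluo-4 AM at 37 °C for 1 h, then pretreated with test compound for 0.5 h. AngII was added at a range of concentrations to build a dose–response curve. Fluorescence was read at 485/525 nm excitation/emission. Data are mean ± SEM, n = 3.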"}}}
{"molecule": "CN1CCC[C@H]1CN1CCn2cc(-c3ccccc3)nc2[C@@H]1CC1CCCCC1", "note": "[GQ262]", "values": [{"measurement": "92.1 cell invasion", "setting": "[1]", "value": "poor invasion"}, {"measurement": "Colony formation of 92.1 cells", "setting": "[2]", "value": "obviously blocked the colony formation"}, {"measurement": "Cellular proportion in G0/G1 phase", "setting": "[3]; 10 μmol/L", "value": 77.1, "unit": "%"}, {"measurement": "Cellular proportion in G0/G1 phase", "setting": "[3]; 20 μmol/L", "value": 83.5, "unit": "%"}, {"measurement": "AUC", "setting": "[4]; iv, 5 mg/kg", "value": "1620 ± 70", "unit": "ng·h/mL"}, {"measurement": "Cmax", "setting": "[4]; iv, 5 mg/kg", "value": "2470 ± 192", "unit": "ng/mL"}, {"measurement": "MRT", "setting": "[4]; iv, 5 mg/kg", "value": "1.1 ± 0.1", "unit": "h"}, {"measurement": "Tmax", "setting": "[4]; iv, 5 mg/kg", "value": 0.08, "unit": "h"}, {"measurement": "Vd", "setting": "[4]; iv, 5 mg/kg", "value": "3.9 ± 0.4", "unit": "L/kg"}, {"measurement": "clearance", "setting": "[4]; iv, 5 mg/kg", "value": "50.2 ± 2.1", "unit": "mL/min/kg"}, {"measurement": "half-life", "setting": "[4]; iv, 5 mg/kg", "value": "1.8 ± 0.2", "unit": "h"}, {"measurement": "AUC", "setting": "[4]; po, 15 mg/kg", "value": "2900 ± 358", "unit": "ng·h/mL"}, {"measurement": "Cmax", "setting": "[4]; po, 15 mg/kg", "value": "1040 ± 267", "unit": "ng/mL"}, {"measurement": "MRT", "setting": "[4]; po, 15 mg/kg", "value": "3.1 ± 0.7", "unit": "h"}, {"measurement": "Tmax", "setting": "[4]; po, 15 mg/kg", "value": "0.5 ± 0.4", "unit": "h"}, {"measurement": "bioavailability", "setting": "[4]; po, 15 mg/kg", "value": 59.5, "unit": "%"}, {"measurement": "half-life", "setting": "[4]; po, 15 mg/kg", "value": "2.4 ± 0.7", "unit": "h"}, {"measurement": "Phosphorylated ERK expression in tumor tissues", "setting": "[5]", "value": "inhibited the phosphorylated ERK"}, {"measurement": "Cell apoptosis", "setting": "[6]; 3 μmol/L", "value": 11.5, "unit": "%"}, {"measurement": "Cell apoptosis", "setting": "[6]; 10 μmol/L", "value": 16.0, "unit": "%"}, {"measurement": "Effect on AngII-stimulated Ca2+ release", "setting": "[7]", "value": "obviously suppressed the Ca^2+ release"}]}
